Source: ChEMBL document CHEMBL3868590, “Quambalarine B, a Secondary Metabolite from Quambalaria cyanescens with Potential Anticancer Properties” (J Nat Prod, 2016)

Key:
REH [1] = experiment: Cytostatic activity against eFluor670-labelled human REH cells assessed as live cells at 20 ng/ml measured on day 1 by Hoechst-33258 staining-based FACS analysis (reference value: 89.8%); assay type: functional
[2] = Cytotoxicity against PHA/LPS-stimulated CD3-positive T-lymphocytes in eFluor-670-labeled human PBMC assessed as divided cells at 5 ng/ml administered post 18 hrs of PHA/LPS-stimulation measured after 72 hrs by Hoechst-33258 staining-based FACS analysis (reference value: 24.2%); assay type: toxicity; details: t-cell
Procedure, shortened: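 PBMC were labelled with 1 μmol/L CPD, stimulated with PHA (5 μg/mL) plus LPS (1 μg/mL), and seeded at 3 × 10^5 cells/well in 300 μL. Compound was added after 18 h and left for 72 h. Cells were stained with anti-CD3. Unstimulated cells set the CPD+ gate. Proliferation index, division index and % divided were calculated for CPD+CD3+ Hoechst-negative cells.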

REH [3] = experiment: Cytostatic activity against eFluor670-labelled human REH cells assessed as live cells at 20 ng/ml measured on day 2 by Hoechst-33258 staining-based FACS analysis (reference value: 90.8%); assay type: functional
REH [4] = experiment: Cytostatic activity against eFluor670-labelled human REH cells assessed as live cells at 20 ng/ml measured on day 4 by Hoechst-33258 staining-based FACS analysis (reference value: 88%); assay type: functional
NALM-6 [5] = experiment: Cytostatic activity against eFluor670-labelled human NALM6 cells assessed as live cells at 5 ng/ml measured on day 3 by Hoechst-33258 staining-based FACS analysis (reference value: 98.6%); assay type: functional
Jurkat [6] = experiment: Cytostatic activity against eFluor670-labelled human Jurkat cells assessed as live cells at 10 ng/ml measured on day 1 post dose by Hoechst-33258 staining-based FACS analysis (reference value: 98.2%); assay type: functional
Jurkat [7] = experiment: Cytostatic activity against eFluor670-labelled human Jurkat cells assessed as live cells at 10 ng/ml measured on day 2 post dose by Hoechst-33258 staining-based FACS analysis (reference value: 97%); assay type: functional
NALM-6 [8] = experiment: Cytostatic activity against eFluor670-labelled human NALM6 cells assessed as live cells at 5 ng/ml measured on day 2 by Hoechst-33258 staining-based FACS analysis (reference value: 97.7%); assay type: functional
Jurkat [9] = experiment: Cytostatic activity against eFluor670-labelled human Jurkat cells assessed as live cells at 10 ng/ml measured on day 4 post dose by Hoechst-33258 staining-based FACS analysis (reference value: 97.3%); assay type: functional
Jurkat [10] = experiment: Cytostatic activity against eFluor670-labelled human Jurkat cells assessed as live cells at 10 ng/ml measured on day 3 post dose by Hoechst-33258 staining-based FACS analysis (reference value: 98.3%); assay type: functional
NALM-6 [11] = experiment: Cytostatic activity against eFluor670-labelled human NALM6 cells assessed as live cells at 5 ng/ml measured on day 5 by Hoechst-33258 staining-based FACS analysis (reference value: 98.6%); assay type: functional
REH [12] = experiment: Cytostatic activity against eFluor670-labelled human REH cells assessed as live cells at 20 ng/ml measured immediately after compound addition by Hoechst-33258 staining-based FACS analysis (reference value: 44.1%); assay type: functional
Jurkat [13] = experiment: Cytostatic activity against eFluor670-labelled human Jurkat cells assessed as live cells at 10 ng/ml measured immediately after compound addition by Hoechst-33258 staining-based FACS analysis (reference value: 98.2%); assay type: functional
Jurkat [14] = experiment: Cytostatic activity against eFluor670-labelled human Jurkat cells assessed as live cells at 10 ng/ml measured on day 5 post dose by Hoechst-33258 staining-based FACS analysis (reference value: 97%); assay type: functional
NALM-6 [15] = experiment: Cytostatic activity against eFluor670-labelled human NALM6 cells assessed as live cells at 5 ng/ml measured on day 4 by Hoechst-33258 staining-based FACS analysis (reference value: 98.6%); assay type: functional
NALM-6 [16] = experiment: Cytostatic activity against eFluor670-labelled human NALM6 cells assessed as live cells at 5 ng/ml measured immediately after compound addition by Hoechst-33258 staining-based FACS analysis (reference value: 95.8%); assay type: functional
REH [17] = experiment: Cytostatic activity against eFluor670-labelled human REH cells assessed as live cells at 20 ng/ml measured on day 5 by Hoechst-33258 staining-based FACS analysis (reference value: 85.6%); assay type: functional
NALM-6 [18] = experiment: Cytostatic activity against eFluor670-labelled human NALM6 cells assessed as live cells at 5 ng/ml measured on day 1 by Hoechst-33258 staining-based FACS analysis (reference value: 95.5%); assay type: functional
[19] = Cmax in human; assay type: ADME

SMILES	Activity (REH [1]) [%]	Activity [2] [%]	Activity (REH [3]) [%]	Activity (REH [4]) [%]	Activity (NALM-6 [5]) [%]	Activity (Jurkat [6]) [%]	Activity (Jurkat [7]) [%]	Activity (NALM-6 [8]) [%]	Activity (Jurkat [9]) [%]	Activity (Jurkat [10]) [%]	Activity (NALM-6 [11]) [%]	Activity (REH [12]) [%]	Activity (Jurkat [13]) [%]	Activity (Jurkat [14]) [%]	Activity (NALM-6 [15]) [%]	Activity (NALM-6 [16]) [%]	Activity (REH [17]) [%]	Activity (NALM-6 [18]) [%]	Cmax [19] [µM]
COc1cccc2c1C(=O)c1c(O)c3c(c(O)c1C2=O)C[C@@](O)(C(=O)CO)C[C@@H]3O[C@H]1C[C@H](N)[C@H](O)[C@H](C)O1 [DOXORUBICIN]	73.5	18.1	26.7	2.72	96.3	97	78.5	96.5	9.46	42.8	87.8	44.1	98.2	10.5	93.8	95.8	1.19	95.2	–
CN(Cc1cnc2nc(N)nc(N)c2n1)c1ccc(C(=O)N[C@@H](CCC(=O)O)C(=O)O)cc1 [METHOTREXATE]	–	–	–	–	–	–	–	–	–	–	–	–	–	–	–	–	–	–	> 1000
